Reference: ChEMBL document CHEMBL2385053, “Novel isoquinoline derivatives as antimicrobial agents” (2013)

Experiments:
[1] = tested on: Escherichia coli; assay: Bactericidal activity against Escherichia coli CECT 100 at 0.2 mg/disk after 24 hrs by paper disk-agar diffusion method relative to control; assay type: functional
[2] = tested on: Escherichia coli; assay: Bactericidal activity against Escherichia coli CECT 100 at 0.2 mg/disk after 24 hrs by paper disk-agar diffusion method; assay type: functional
Method in brief: (§1)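 Each bacterial strain was taken from a 24-h culture on solid medium, reactivated in Nutrient Broth, and grown a further 24 h at 28 or 37 °C depending on the strain. 1 mL of suspension was mixed with 15 mL Plate Count Agar. Four 0.5 cm paper disks (0.2 mg/disk) were placed on the set agar. Controls were vehicle-only disks and tetracycline. Plates were incubated 24 h, dark, 28 or 37 °C. The inhibition zone was read in mm as the mean ± SE of three independent experiments.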

[3] = tested on: Pectobacterium carotovorum; assay: Bactericidal activity against Erwinia carotovora CECT 225 at 0.2 mg/disk after 24 hrs by paper disk-agar diffusion method; assay type: functional; method in brief: as §1
[4] = tested on: Escherichia coli; assay: Bactericidal activity against Escherichia coli CECT 405 at 0.2 mg/disk after 24 hrs by paper disk-agar diffusion method; assay type: functional; method in brief: as §1
[5] = tested on: Salmonella typhi; assay: Bactericidal activity against Salmonella typhi CECT 409 at 0.2 mg/disk after 24 hrs by paper disk-agar diffusion method; assay type: functional, Salmonella enterica subsp. enterica serovar Typhi
Method in brief: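 Paper disk-agar diffusion, run in triplicate. 24-h culture reactivated in nutrient broth and grown a further 24 h at 28 or 37 °C by species. 1 mL suspension mixed into 15 mL plate count agar. Four 0.5 cm disks placed per plate, incubated 24 h in the dark. Inhibition zone (mm) reported as mean ± SE of three independent experiments; vehicle disks as negative control.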

[6] = tested on: Enterococcus faecalis; assay: Bactericidal activity against Enterococcus faecalis CECT 481 at 0.2 mg/disk after 24 hrs by paper disk-agar diffusion method; assay type: functional; method in brief: as §1
[7] = tested on: Staphylococcus aureus; assay: Bactericidal activity against Staphylococcus aureus CECT 86 at 0.2 mg/disk after 24 hrs by paper disk-agar diffusion method; assay type: functional; method in brief: as §1
[8] = tested on: Bacillus cereus; assay: Bactericidal activity against Bacillus cereus CECT 148 at 0.2 mg/disk after 24 hrs by paper disk-agar diffusion method; assay type: functional; method in brief: as §1
[9] = tested on: Aspergillus parasiticus; assay: Fungicidal activity against Aspergillus parasiticus CECT 2681 at 0.2 mg/disk after 72 hrs by paper disk-agar diffusion method; assay type: functional
Method in brief: (§2)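 Fungi were grown on potato dextrose agar (PDA) for 7 days at 28 °C. Conidia were suspended to ~10⁶/mL in 0.05% Tween 80 in sterile water, and 1 mL was mixed into 15 mL PDA. Four 0.5 cm paper disks (0.2 mg/disk) were placed on the set agar. Controls were vehicle-only disks and benomyl at species-dependent doses. The inhibition zone was read in mm at 72 h as the mean ± SE of three independent experiments.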

[10] = tested on: Phytophthora citrophthora; assay: Fungicidal activity against Phytophthora citrophthora CECT 2353 at 0.2 mg/disk after 72 hrs by paper disk-agar diffusion method; assay type: functional; method in brief: as §2
[11] = tested on: Trichoderma viride; assay: Fungicidal activity against Trichoderma viride CECT 2423 at 0.2 mg/disk after 72 hrs by paper disk-agar diffusion method; assay type: functional; method in brief: as §2
[12] = tested on: Geotrichum candidum; assay: Fungicidal activity against Geotrichum candidum CCM 245 at 0.2 mg/disk after 72 hrs by paper disk-agar diffusion method; assay type: functional; method in brief: as §2
[13] = tested on: Fusarium culmorum; assay: Fungicidal activity against Fusarium culmorum CCM 172 at 0.2 mg/disk after 72 hrs by paper disk-agar diffusion method; assay type: functional; method in brief: as §2
[14] = tested on: Salmonella typhi; assay: Bactericidal activity against Salmonella typhi CECT 409 at 0.2 mg/disk after 24 hrs by paper disk-agar diffusion method relative to control; assay type: functional, Salmonella enterica subsp. enterica serovar Typhi
[15] = tested on: Escherichia coli; assay: Bactericidal activity against Escherichia coli CECT 405 at 0.2 mg/disk after 24 hrs by paper disk-agar diffusion method relative to control; assay type: functional

SMILES | Activity [1] [%] | inhibition zone (IZ) [2] [mm] | inhibition zone (IZ) [3] [mm] | inhibition zone (IZ) [4] [mm] | inhibition zone (IZ) [5] [mm] | inhibition zone (IZ) [6] [mm] | inhibition zone (IZ) [7] [mm] | inhibition zone (IZ) [8] [mm] | inhibition zone (IZ) [9] [mm] | inhibition zone (IZ) [10] [mm] | inhibition zone (IZ) [11] [mm] | inhibition zone (IZ) [12] [mm] | inhibition zone (IZ) [13] [mm] | Activity [14] [%] | Activity [15] [%]
COc1cc2c(cc1OC)C(CCCCCO)N(C)CC2 (centres undefined) | 62 | 16 | 8 | 11.33 | 12.33 | 10.33 | 10.67 | 0 | – | – | – | – | – | – | –
COc1cc2c(cc1OC)C(CCCCCOC(=O)c1ccc(F)cc1)N(C)CC2 (centres undefined) | – | 14 | 13.5 | 13.67 | 14.83 | 13.67 | 13.67 | 13 | 0 | 0 | 7 | 7 | 8 | 61 | –
COc1cc2c(cc1OC)C(CCCCCOC(=O)Nc1ccc(Cl)cc1)N(C)CC2 (centres undefined) | – | 13.17 | 12.5 | 17.33 | 16.33 | 18 | 17.33 | 14.33 | 0 | 0 | 8.67 | 10.33 | 7.33 | 67 | 68
COc1cc2c(cc1OC)C(CCCCCOC(=O)NCCc1ccc(F)cc1)N(C)CC2 (centres undefined) | – | 11.33 | 11.67 | 16 | 14.83 | 15 | 15.33 | 11.33 | 0 | 0 | 0 | 7.67 | 0 | 61 | 62
COc1cc2c(cc1OC)C(CCCCCOC(=O)NCCc1ccc(Cl)cc1)N(C)CC2 (centres undefined) | – | 12.33 | 18.33 | 17.67 | – | 17 | 16.33 | 14.67 | 0 | 6.25 | 7 | 10 | 15 | 75 | 75
CCCCC1c2cc(OC)c(OC)cc2CCN1C (centres undefined) | – | 0 | 6 | 6 | 6.25 | 7 | 6 | 6 | 0 | 0 | 0 | 0 | 5.5 | – | –
